Calls of active or inactive are those of the source. No cut-off for these calls is given here.
Experiments:
[1] = target: T1, Prostaglandin G/H synthase 1 (Ovis aries) (UniProt P05979); test: Inhibition of full-length ovine COX-1 at 5 uM using arachidonic acid as substrate preincubated for 5 mins followed by substrate addition and measured after 2 mins by colorimetry relative to control; settings: time 7.0 min
T1 sequence (whole entry): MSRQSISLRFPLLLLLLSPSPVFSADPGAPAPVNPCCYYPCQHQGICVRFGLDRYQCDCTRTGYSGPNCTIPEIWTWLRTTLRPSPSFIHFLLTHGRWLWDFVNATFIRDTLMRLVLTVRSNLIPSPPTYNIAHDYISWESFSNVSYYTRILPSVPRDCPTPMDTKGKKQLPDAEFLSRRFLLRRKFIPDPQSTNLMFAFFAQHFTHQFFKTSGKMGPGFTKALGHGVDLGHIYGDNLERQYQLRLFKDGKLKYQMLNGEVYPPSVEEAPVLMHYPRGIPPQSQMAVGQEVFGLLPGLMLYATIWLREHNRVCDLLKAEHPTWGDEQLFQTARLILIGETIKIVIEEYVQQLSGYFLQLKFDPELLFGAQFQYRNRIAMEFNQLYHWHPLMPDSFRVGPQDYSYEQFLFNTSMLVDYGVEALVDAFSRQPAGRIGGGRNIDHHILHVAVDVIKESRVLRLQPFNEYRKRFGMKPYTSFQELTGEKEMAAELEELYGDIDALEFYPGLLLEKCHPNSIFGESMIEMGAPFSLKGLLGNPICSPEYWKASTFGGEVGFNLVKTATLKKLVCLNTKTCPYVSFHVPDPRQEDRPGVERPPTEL

[2] = target: T1, Prostaglandin G/H synthase 1 (Ovis aries); test: Inhibition of full-length ovine COX-1 at 50 uM using arachidonic acid as substrate preincubated for 5 mins followed by substrate addition and measured after 2 mins by colorimetry relative to control; settings: time 7.0 min
Vero = test: Cytotoxicity against African green monkey Vero cells assessed as reduction in cell viability at 2.5 to 500 uM measured after 72 hrs by MTS assay; type: toxicity, cell-based; settings: chlorocebus sabaeus, dose 2.5-500 µM
Procedure, shortened: (§1)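 Cells seeded at 2000 to 4500/well on day 1. Next day, treated 72 h with drug at 2.5 to 500 μM from a 1% DMSO solution in medium (DMSO control), each in triplicate. All with 10% FBS. MTS reagent added for 2.5–3 h at 37 °C, absorbance at 490 nm; eight points averaged per concentration.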

[3] = target: T2, Prostaglandin G/H synthase 1 (Ovis aries, UniProt P05979); test: Inhibition of full-length ovine COX-1 using arachidonic acid as substrate preincubated for 5 mins followed by substrate addition and measured after 2 mins by colorimetry
T2 sequence (P05979 whole entry): T1 sequence (whole entry)

HepG2 [4] = test: Cytotoxicity against human HepG2 cells assessed as reduction in cell viability measured after 72 hrs by MTS assay; type: functional, cell-based; settings: HepG2, 72 h; procedure, shortened: as §1
A549 = test: Cytotoxicity against human A549 cells assessed as reduction in cell viability measured after 72 hrs by MTS assay; type: functional, cell-based; settings: A549, 72 h; procedure, shortened: as §1
[5] = Cytotoxicity against African green monkey Vero cells assessed as reduction in cell viability measured after 72 hrs by MTS assay; type: toxicity, cell-based; settings: African green monkey (Chlorocebus sabaeus); procedure, shortened: as §1
MDA-MB-231 = test: Cytotoxicity against human MDA-MB-231 cells assessed as reduction in cell viability measured after 72 hrs by MTS assay; type: functional, cell-based; settings: MDA-MB-231, 72 h; procedure, shortened: as §1
MCF7 = test: Cytotoxicity against human MCF7 cells assessed as reduction in cell viability measured after 72 hrs by MTS assay; type: functional, cell-based; settings: MCF7, 72 h; procedure, shortened: as §1
DU-145 = test: Cytotoxicity against human DU-145 cells assessed as reduction in cell viability measured after 72 hrs by MTS assay; type: functional, cell-based; settings: DU-145, 72 h; procedure, shortened: as §1
LNCaP = test: Cytotoxicity against human LNCaP cells over expressing androgen receptor F876L mutant assessed as reduction in cell viability measured after 72 hrs by MTS assay; type: functional, cell-based; procedure, shortened: as §1
HeLa = test: Cytotoxicity against human HeLa cells assessed as reduction in cell viability measured after 72 hrs by MTS assay; type: functional, cell-based; procedure, shortened: as §1
HepG2 [6] = test: Induction of apoptosis in human HepG2 cells assessed as increase in cleaved caspase-3 level at 75 uM measured after 20 hrs by Western blot analysis; type: functional, cell-based
Procedure, shortened: (§2)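 Hep-G2 (1 × 10^6/well) plated 48 h before treatment, then exposed 20 h to 0.1% DMSO solutions of compound (DMSO control). Cells washed in PBS and lysed in RIPA; 20–40 μg protein run on 4–20% gel at 150 V for 65 min, transferred to PVDF, blocked in 5% BSA. Probed overnight for cleaved and pro-caspase, Bcl-xL, Bcl-2, Bax and actin, then IRDye secondaries 1 h, with fluorescence quantification.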

HepG2 [7] = test: Cell cycle arrest in human HepG2 cells assessed as increase in cell accumulation at G1/G0 phase at 100 uM measured after 24 to 48 hrs by propidium iodide staining based FACS analysis; type: functional; settings: time 24-48 hrs
Procedure, shortened: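 Hep-G2 grown to 70% confluence in 10-cm dishes, treated in 0.1% DMSO medium for 24 or 48 h (0.1% DMSO control). Floating and trypsinized cells pooled, washed in PBS, fixed overnight at –20 °C in 70% ethanol, then 200 μg/mL RNase A for 30 min and 100 μg/mL propidium iodide for 30 min at room temperature. DNA content read by flow cytometry; two independent experiments in duplicate.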

HepG2 [8] = test: Induction of apoptosis in human HepG2 cells assessed as decrease in Bcl-2 expression at 75 uM measured after 20 hrs by Western blot analysis; type: functional, cell-based; procedure, shortened: as §2
HepG2 [9] = test: Induction of apoptosis in human HepG2 cells assessed as down regulation of Bcl-xl expression at 75 uM measured after 20 hrs by Western blot analysis; type: functional, cell-based; procedure, shortened: as §2
HepG2 [10] = test: Induction of apoptosis in human HepG2 cells assessed as up regulation of Bax expression at 75 uM measured after 20 hrs by Western blot analysis; type: functional, cell-based; procedure, shortened: as §2
HepG2 [11] = test: Induction of apoptosis in human HepG2 cells assessed as increase in ratio of Bax/Bcl-2 expression at 75 uM measured after 20 hrs by Western blot analysis; type: functional, cell-based; procedure, shortened: as §2
HepG2 [12] = test: Down regulation of AR expression in human HepG2 cells at 75 uM measured after 20 hrs by Western blot analysis; type: functional, cell-based

SMILES: COc1ccc2c(Cc3cn(C)c4c(C(=O)NCC(F)(F)F)c(OC)ccc34)cn(C)c2c1C(=O)NCC(F)(F)F
- inhibition [1]: < 20%
- inhibition [2]: < 20%
- Activity (Vero): Non-Toxic

SMILES: COc1ccc2c(Cc3cn(C)c4c(C(=O)OCC(F)(F)F)c(OC)ccc34)cn(C)c2c1C(=O)OCC(F)(F)F
- inhibition [1]: < 20%
- inhibition [2]: 22.9%
- Activity (Vero): Non-Toxic

SMILES: COc1ccc2c(CO)cn(C)c2c1C(=O)NCC(F)(F)F
- inhibition [1]: < 20%
- inhibition [2]: < 20%
- IC50 [3]: 85.8 µM
- IC50 (HepG2 [4]): 58.2 µM
- IC50 (A549): 164 µM
- IC50 at 72 h [5]: 229 µM
- IC50 (MDA-MB-231): 253 µM
- IC50 (MCF7): 273 µM
- IC50 (DU-145): 144 µM
- IC50 (LNCaP): 99 µM
- IC50 (HeLa): 110 µM

SMILES: COc1ccc2c(C(=O)O)cn(C)c2c1C(=O)OCC(F)(F)F
- Activity (Vero): Non-Toxic

SMILES: Cc1ccc(-c2cc(C(F)(F)F)nn2-c2ccc(S(N)(=O)=O)cc2)cc1 [CELECOXIB]
- Activity (HepG2 [6]): Active
- Activity (HepG2 [7]): Active
- IC50 (HepG2 [4]): 58.2 µM
- IC50 (A549): 57.9 µM
- IC50 at 72 h [5]: 60.6 µM
- IC50 (MDA-MB-231): 69.6 µM
- IC50 (MCF7): 64.2 µM
- IC50 (DU-145): 59.3 µM
- IC50 (LNCaP): 16.4 µM
- IC50 (HeLa): 58.2 µM
- Activity (HepG2 [8]): Active
- Activity (HepG2 [9]): Active
- Activity (HepG2 [10]): Active
- Activity (HepG2 [11]): Active
- Activity (HepG2 [12]): Active

— ChEMBL document CHEMBL5154731, “Synthetic methodology-enabled discovery of a tunable indole template for COX-1 inhibition and anti-cancer activity” (Bioorg Med Chem, 2022)
